Assays:
[1] = Antioxidant activity assessed as ABTS free radical scavenging activity after 3 mins by spectrophotometry; type: functional
In short: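 ABTS (2 mM stock in PBS, pH 7.4) reacted with 70 mM K2S2O8, left in dark at room temperature 15-16 h, then diluted with PBS to absorbance 0.70 ± 0.03 at 734 nm. Sample in DMSO (0.1 mL, range of concentrations) mixed with 1.9 mL radical solution; absorbance read at ambient temperature after 3 min, PBS blank. Scavenging % vs sample-free control; triplicate means; IC50 = concentration scavenging 50%.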

[2] = test system: Radical scavenging activity; test: Antioxidant activity assessed as DPPH free radical scavenging activity after 30 mins by spectrophotometry; type: functional
In short: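 Sample in DMSO (0.1 mL, range of concentrations) added to 1.9 mL of 0.004% (w/v) DPPH radical in ethanol; incubated at 37 °C, absorbance read at 517 nm after 30 min. Scavenging % = (A control − A test)/A control × 100, control lacking sample. Triplicate, means used; IC50 taken as concentration scavenging 50% of radicals.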

IC50 [1] [µM]	IC50 [2] [µM]	SMILES
52.4	75.2	c1cc2c3c(c1)OCC(c1cccc4ccccc14)N3CCC2 (stereo not given)
10	45	Nc1ccc(C2COc3cccc4c3N2CCC4)cc1 (stereo not given)
20.2	56.3	c1csc(C2COc3cccc4c3N2CCC4)c1 (stereo not given)
42.5	78.3	c1cc2c3c(c1)OCC(c1ccc4c(c1)OCO4)N3CCC2 (stereo not given)
18.3	49.7	O=C1O[C@H]([C@@H](O)CO)C(O)=C1O [ASCORBIC ACID]
26.7	64.5	COc1ccc(C2COc3cccc4c3N2CCC4)cc1 (stereo not given)
28.4	75.5	COc1ccc(C2COc3cccc4c3N2CCC4)cc1OC (stereo not given)
62.2	98.3	c1cc2c3c(c1)OCC(c1ccc4ccccc4c1)N3CCC2 (stereo not given)
15.3	45.4	COc1ccccc1C1COc2cccc3c2N1CCC3 (stereo not given)
62.4	95.4	CC1Oc2cccc3c2N(CCC3)C1c1ccccc1 (stereo not given)
32.1	63.1	Cc1cc(C(C)(C)C)c(O)c(C(C)(C)C)c1 [BUTYLATED HYDROXYTOLUENE]
9.3	44.6	COc1cccc(C2COc3cccc4c3N2CCC4)c1 (stereo not given)
48.4	98.4	Cc1ccc(C2COc3cccc4c3N2CCC4)cc1 (stereo not given)
17.8	52.3	Nc1cccc(C2COc3cccc4c3N2CCC4)c1 (stereo not given)
38.3	78.8	c1ccc(C2COc3cccc4c3N2CCC4)cc1 (stereo not given)
